Test results as given in ChEMBL document CHEMBL1817614, “Inhibitory effects of chalcone glycosides isolated from Brassica rapa L. 'hidabeni' and their synthetic derivatives on LPS-induced NO production in microglia” (Bioorg Med Chem, 2011).
Activity calls are given as the source filed them. No cut-off for these calls is given here.

Assays:
[1] = tested on: HAPI; assay: Antiinflammatory activity in rat HAPI cells assessed as inhibition of LPS-induced iNOS mRNA expression at 50 uM treated 30 mins before LPS challenge measured after 6 hrs by RT-PCR analysis; format: functional, cell-based
In short: (§1)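 HAPI cells were seeded in 1% FCS DMEM and treated the next day. Compound (50 µM) was present 30 min before and during LPS (100 ng/mL) for 6 h. RT-PCR used GAPDH normalization. IFN-β ran 35 cycles with anneal at 54 °C; IL-1β ran 30 cycles with anneal at 58 °C. Data are % of LPS alone, mean SEM, n = 3.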

[2] = tested on: HAPI; assay: Antiinflammatory activity in rat HAPI cells assessed as inhibition of LPS-induced nitric oxide production at 50 uM treated 30 mins before LPS challenge measured after 24 hrs by Griess method; format: functional, cell-based
In short: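 About 1.0 × 10⁵ HAPI cells per well were seeded in 1% FCS DMEM. The next day, compound (50 µM) was present 30 min before and during LPS (100 ng/mL) for 24 h. Medium nitrite was read by Griess kit. Data are fold induction vs untreated cells, mean SD, n = 3 or 4.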

[3] = tested on: HAPI; assay: Antiinflammatory activity in rat HAPI cells assessed as inhibition of IFN-gamma-induced iNOS mRNA expression at 50 uM treated 30 mins before LPS challenge measured after 8 hrs by RT-PCR analysis; format: functional, cell-based
In short: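 HAPI rat microglia were grown in DMEM with 10% heat-inactivated FCS at 37 °C. Compound (50 µM) was added 30 min before and kept during IFN-γ (100 ng/mL) for 8 h. Total RNA was taken for RT-PCR, gel densitometry and normalization to GAPDH. Data are % of IFN-γ alone, mean SEM, n = 3.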

[4] = tested on: HAPI; assay: Antiinflammatory activity in rat HAPI cells assessed as inhibition of LPS-induced IL1-beta mRNA expression at 50 uM treated 30 mins before LPS challenge measured after 6 hrs by RT-PCR analysis; format: functional, cell-based; in short: as §1
[5] = tested on: HAPI; assay: Inhibition of LPS-induced STAT1 phosphorylation in rat HAPI cell lysates at 50 uM treated 30 mins before LPS challenge measured after 3 hrs by immunoblot analysis
[6] = tested on: HAPI; assay: Antiinflammatory activity in rat HAPI cells assessed as inhibition of LPS-induced IFN-R mRNA expression at 50 uM treated 30 mins before LPS challenge measured after 6 hrs by RT-PCR analysis; format: functional, cell-based
In short: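 Cells were seeded in 1% FCS DMEM and treated the next day. Compound (50 µM) was present 30 min before and during LPS (100 ng/mL) for 6 h. IFN-R RT-PCR ran 35 cycles with anneal at 55 °C and was normalized to GAPDH. Data are fold change vs untreated cells, mean SEM, n = 3.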

[7] = tested on: HAPI; assay: Inhibition of LPS-induced ERK phosphorylation in rat HAPI cell lysates at 50 uM treated 30 mins before LPS challenge measured after 1 hr by immunoblot analysis; format: cell-based
In short: (§2)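 Compound (50 µM) or vehicle was given 30 min before LPS (100 ng/mL) for 1 h. Whole-cell lysates were made in Tris pH 7.4 Triton buffer with phosphatase inhibitors. Lysate (40 µg) was run on SDS-PAGE and immunoblotted with phospho-specific and total MAPK antibodies (1:1,000), biotin secondary/ABC and chemiluminescence. Blots shown represent three experiments.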

[8] = tested on: HAPI; assay: Inhibition of LPS-induced NF-kappaB nuclear translocation in rat HAPI cell nuclear extracts at 50 uM treated 30 mins before LPS challenge measured after 3 hrs by immunoblot analysis; format: cell-based
In short: (§3)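 Compound (50 µM) or vehicle was given 30 min before LPS (100 ng/mL) for 3 h. Nuclear extracts were made by NP-40 lysis and 0.4 M NaCl HEPES pH 7.8 extraction. Extract (10 µg) was immunoblotted for NF-κB p65 or STAT1 (1:1,000), with ABC chemiluminescence detection. Blots shown represent three experiments.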

[9] = tested on: HAPI; assay: Inhibition of LPS-induced p38 phosphorylation in rat HAPI cell lysates at 50 uM treated 30 mins before LPS challenge measured after 1 hr by immunoblot analysis; format: cell-based; in short: as §2
[10] = tested on: HAPI; assay: Inhibition of LPS-induced JNK phosphorylation in rat HAPI cell lysates at 50 uM treated 30 mins before LPS challenge measured after 1 hr by immunoblot analysis; format: cell-based; in short: as §2
[11] = tested on: HAPI; assay: Inhibition of LPS-induced STAT1 nuclear translocation in rat HAPI cell nuclear extracts at 50 uM treated 30 mins before LPS challenge measured after 3 hrs by immunoblot analysis; format: cell-based; in short: as §3

| SMILES | inhibition [1] | inhibition [2] | also measured |
| --- | --- | --- | --- |
| COc1cc(C(=O)/C=C/c2ccccc2)ccc1O[C@@H]1O[C@H](CO)[C@@H](O)[C@H](O)[C@H]1O | Active | Active | inhibition [3]: Active |
| CC1=CC(=O)CC(C)(C)[C@@]1(O)/C=C/[C@H](C)O[C@@H]1O[C@H](CO)[C@@H](O)[C@H](O)[C@H]1O | Active |  |  |
| COc1cc(C(C)=O)cc(OC)c1O[C@@H]1O[C@H](CO)[C@@H](O)[C@H](O)[C@H]1O | Active |  |  |
| COc1cc(C(=O)/C=C/c2ccc(O[C@@H]3O[C@H](CO)[C@@H](O)[C@H](O)[C@H]3O)cc2)ccc1O[C@@H]1O[C@H](CO)[C@@H](O)[C@H](O)[C@H]1O | Active |  |  |
| COc1cc(C(=O)/C=C/c2ccc(O)cc2)ccc1O[C@@H]1O[C@H](CO)[C@@H](O)[C@H](O)[C@H]1O | Active | Active |  |
| COc1ccc(/C=C/C(=O)c2ccc(O[C@@H]3O[C@H](CO)[C@@H](O)[C@H](O)[C@H]3O)c(OC)c2)cc1 | Active | Active | inhibition [4]: Active; inhibition [5]: Active; inhibition [6]: inactive; inhibition [7]: inactive; inhibition [8]: inactive; inhibition [3]: Active; inhibition [9]: inactive; inhibition [10]: inactive; inhibition [11]: Active |
| CC(=O)c1ccc(O[C@@H]2O[C@H](CO)[C@@H](O)[C@H](O)[C@H]2O)cc1 | Active |  |  |
